Screening data from PubChem BioAssay.
Only some compounds are listed: those with a hit (about 1.9% of all), similar ones and a draw of the others.
EBNA-1 inhibitor = blocks EBNA-1 binding to DNA. EBNA-1 DNA binding, fluorescence polarization. inhibition, % at 14.8 µM. 300,000 tested, 0.34% active; in the data active = inhibition above about 28%
core dimer inh = blocks dimerization of HCV core protein; TR-FRET GST/Flag-core106 dimerization, 1536-well; inhibition, % at 5 µM; 300,000 tested, 0.33% active; AID 1899;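 active = inhibition above the mean of all tested compounds plus 3 SD, set per screening campaign, cut at about 45% in these data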
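Assay system: Tagged HCV core106 pair (GST and Flag) | Buffer or medium: KF-containing HEPES buffer, pH 7.45, DTT, CHAPS, BSA | Also added: Eu donor and XL665 acceptor anti-tag antibodies | Dosing: One concentration, 5 µM, in 0.5% DMSO | Timing: 4 h at 22.5 °C | Technique: TR-FRET 671 and 617 nm emission | Repeats: Singlicate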
PP1 inh = counter-screen for PP5 inhibitors: inhibitors of human PP1-alpha; 320,000 tested, 0.9% active; P62136; inhibition, % at 6.7 µM; purified PP1alpha, OMFP fluorescence; AID 2235;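 active = inhibition above the mean inhibition of all tested compounds plus 3 SD, computed separately for each screening campaign, cut at about 15% in these data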
Target sequence (P62136 whole entry, looked up): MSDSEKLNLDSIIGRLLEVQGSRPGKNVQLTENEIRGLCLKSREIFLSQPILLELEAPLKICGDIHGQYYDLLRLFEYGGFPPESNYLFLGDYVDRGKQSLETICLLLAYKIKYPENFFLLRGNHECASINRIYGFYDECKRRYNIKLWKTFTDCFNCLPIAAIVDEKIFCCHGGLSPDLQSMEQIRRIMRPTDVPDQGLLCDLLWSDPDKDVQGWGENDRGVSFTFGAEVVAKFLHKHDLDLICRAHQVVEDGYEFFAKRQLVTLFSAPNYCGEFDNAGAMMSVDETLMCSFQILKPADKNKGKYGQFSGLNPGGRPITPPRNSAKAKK
ZTA DNA inh = counter-screen for EBNA-1 inhibitors: inhibitors of Epstein-Barr virus ZTA; inhibition, % at 11 µM; 320,000 tested, 0.15% active; ZTA-DNA binding, fluorescence polarization; in the data active = inhibition above about 33%
Target sequence (P03206 whole entry, looked up): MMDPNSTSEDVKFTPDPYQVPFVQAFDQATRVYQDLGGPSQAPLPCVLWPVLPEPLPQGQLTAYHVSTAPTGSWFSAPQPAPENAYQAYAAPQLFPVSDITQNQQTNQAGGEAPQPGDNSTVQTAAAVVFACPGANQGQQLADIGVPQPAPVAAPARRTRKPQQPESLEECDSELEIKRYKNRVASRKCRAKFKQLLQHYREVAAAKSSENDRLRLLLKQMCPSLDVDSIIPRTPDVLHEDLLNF
NS3 helicase inh = HCV NS3 helicase inhibition; inhibition, % at 10.9 µM; 290,000 tested, 0.56% active; NS3 helicase DNA unwinding, Cy5 molecular beacon fluorescence;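 active = inhibition above the mean of all tested compounds plus 3 SD, set per campaign, cut at about 35% in these data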
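System: HCV NS3 helicase fragment; control set: DMSO and thioflavine S; technique: Cy5 fluorescence at 0 and 60 min, beacon hairpin quenching; reagent: beacon DNA duplex substrate plus ATP; replicates: singlicate; schedule: 1 h reaction at 25 °C, ATP-initiated; medium: MOPS buffer pH 6.5 with MgCl2, DTT, Tween20, BSA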
EBNA-1 inh conf = EBNA-1 (EBV) inhibition, confirmation; shares compounds with EBNA-1 inhibitor; 830 tested, 35% active; inhibition, % at 14.8 µM; AID 2292; Recombinant EBNA-1 DBD, Cy5-DNA fluorescence polarization;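 active = mean inhibition across replicates above a set limit taken from the earlier primary screen, cut at about 28% in these data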
ZTA DNA inh trip = blocks Epstein-Barr virus ZTA in triplicate, EBNA-1 counter-screen | shares compounds with EBNA-1 inhibitor | Zta-ZRE DNA binding, Cy5 fluorescence polarization | inhibition, % at 11.1 µM | 830 tested, under 10 active;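 active = mean inhibition over triplicates above a set limit taken from the primary EBNA-1 screen, cut at about 37% in these data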;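 note: purified full length Zta protein with Cy5 labeled ZRE DNA probe; inhibitors lower polarization by freeing the labeled DNA probe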
Hits are given with their value; i = inactive; nt = no result given; + = active, no number.

SMILES | EBNA-1 inhibitor | core dimer inh | PP1 inh | ZTA DNA inh | NS3 helicase inh | EBNA-1 inh conf | ZTA DNA inh trip
Cc1ccc2cccc(NC(=S)NC(=O)c3ccnn3C)c2n1 | 40 | i | i | i | i | 32 | i
CCN1C(=O)S/C(=C/c2ccc(Sc3nc4ccccc4[nH]3)o2)C1=O | i | i | i | i | i | nt | nt
CCn1c(SCC(=O)Nc2cccc(NC(C)=O)c2)nc2c([nH]c3ccccc32)c1=O | i | i | i | i | i | nt | nt
COC(=O)c1cc(NC(=O)C2CCCN(S(=O)(=O)c3c(C)n[nH]c3C)C2)cc(C(=O)OC)c1 (stereo not given) | 28 | i | i | i | i | i | i
O=C(CCn1c(=O)oc2ccccc21)Nc1cccc(Cl)c1 | 36 | i | i | i | i | i | i
CC(OC(=O)c1ccc2c(c1)OCCO2)C(=O)c1ccccc1 (stereo not given) | i | i | i | i | nt | nt | nt
O=C(COC(=O)/C=C/c1ccccc1)Nc1cc(C(F)(F)F)ccc1N1CCOCC1 | 55 | i | i | i | i | 75 | i
COc1cc(OC)c(/C=C2\SC(=O)N(CC(=O)Nc3ccccc3F)C2=O)c(OC)c1 | 96 | i | i | i | i | 67 | i
CC(=O)CCc1c(C)nc2ccc(C(=O)O)cc2c1Cl | 31 | i | i | i | i | i | i
Oc1ccccc1C=Nc1cccc2ccccc12 | i | i | i | i | i | nt | nt
C#Cc1cccc(C(=O)N2CCCC(Nc3cccc(F)c3)C2)c1 (stereo not given) | i | i | i | i | i | nt | nt
Cn1c2ccccc2c2cnn(CC(=O)Nc3ccccc3Br)c(=O)c21 | 32 | i | i | i | i | i | i
Cn1cc(CN2CCN(CC(C)(C)C)C(CCO)C2)c2ccccc21 (stereo not given) | i | i | i | i | i | nt | nt
O=C(NCCCCNC(=O)c1ccc(Br)s1)c1ccc(Br)s1 | 46.0 | i | i | i | i | i | i
COc1cc(/C=C2\SC(=O)N(CC(=O)Nc3ccccc3F)C2=O)cc(Cl)c1O | i | i | i | i | i | nt | nt
COc1ccccc1NC(=O)Nc1ccc(C(N)=O)cc1 | 46 | i | i | i | i | i | i
CC(C)Oc1ccccc1-c1cc(C(=O)N/N=C/c2cccnc2)c2ccccc2n1 | i | i | i | i | i | nt | nt
CC(=O)Nc1ccc(S(=O)(=O)N2CCN(Cc3nc4sc(C)c(C)c4c(=O)[nH]3)CC2)cc1 | 27.5 | i | i | i | i | 55.0 | i
O=C(COC(=O)c1ccc(Cl)nc1)Nc1ccc2c(c1)OCO2 | i | i | i | i | i | nt | nt
CC(=O)c1ccc(NC(=S)NC(=O)Cc2ccc(Cl)cc2)cc1 | 31 | i | i | i | i | 43 | i
CCc1ccc(NC(=O)C(=O)NNC(=O)c2cccc(OC)c2)cc1 | i | i | i | i | i | nt | nt
CN(C)c1ccc(C(=O)c2ccccc2C(=O)O)c(O)c1 | i | i | i | i | i | nt | nt
O=C(N/N=C/c1ccc(COc2ccc(Br)cc2)o1)c1ccco1 | 59 | i | i | i | i | i | i
CSc1ccc(S(=O)(=O)NCC(=O)OCC(=O)NCc2cccs2)cc1[N+](=O)[O-] | i | i | i | i | nt | nt | nt
COC(=O)c1c(NC(=O)CN2C(=O)NC3(CCC(C)CC3)C2=O)sc2c1CCC2 (stereo not given) | nt | nt | i | i | nt | nt | nt
SMILES | EBNA-1 inhibitor | core dimer inh | PP1 inh | ZTA DNA inh | NS3 helicase inh | EBNA-1 inh conf | ZTA DNA inh trip
CCOc1ccc(-n2c(=O)c3sccc3n(CC(=O)Nc3cccc(OC)c3)c2=O)cc1 | 52 | i | i | i | i | 31 | i
CCOC(=O)Cc1cc(=O)[nH]c(/N=C(\N)Nc2ccc(C)cc2C)n1 | 47 | i | i | i | i | i | i
CN1C(=O)CC(N2CCN(c3ccccc3)CC2)C1=O (stereo not given) | i | i | i | i | i | nt | nt
O=C1COc2ccc(C(=O)COC(=O)C3CCN(S(=O)(=O)c4cccs4)CC3)cc2N1 | 35 | i | i | i | i | i | i
CCN1/C(=C2/SC(=S)N(C)C2=O)C=Cc2cc(C)ccc21 | i | i | i | i | nt | nt | nt
COc1ccc(-c2ccc(CCC(=O)O)n2Cc2ccco2)cc1 | i | i | i | i | i | nt | nt
O=C(Nc1ccc(-c2nc3ccccc3o2)cc1)c1ccc(N2C(=O)C3C4C=CC(C4)C3C2=O)cc1 (stereo not given) | 103 | i | i | i | i | 112 | i
COC(=O)C1=C(CN2CCN(C)CC2)NC(=O)NC1c1cc(C)ccc1C (stereo not given) | i | i | i | i | i | nt | nt
C=CCNC(=S)Nc1c(C(=O)OC)[nH]c2cc(OC)ccc12 | 29 | i | i | i | i | i | i
COc1ccc(-n2c(SCC(=O)NCC3CCCO3)nc3c([nH]c4ccccc43)c2=O)cc1 (stereo not given) | 110 | i | i | i | i | 123 | i
CN(CC(=O)Nc1ccc(F)c(F)c1F)C(=O)C1CCN(C(=O)Nc2ccccc2)CC1 | i | i | i | i | nt | nt | nt
CCOc1ccc(OCCC(=O)OCC(=O)NCCc2ccc(S(N)(=O)=O)cc2)cc1 | nt | nt | i | i | nt | nt | nt
O=C(CSc1cn(Cc2ccccc2)c2ccccc12)Nc1nccs1 | 36 | i | 16 | i | i | i | i
COc1ccc(CN(C)C(=O)Cc2ccc(S(=O)(=O)N3CCOCC3)s2)cc1OC | nt | nt | i | i | nt | nt | nt
COc1cccc(CN2CCNC(=O)C2CC(=O)NC2CCCC2)c1OC (stereo not given) | i | i | i | i | i | nt | nt
Cc1cc(CSc2ccccc2)ccc1NC(=O)c1cccc([N+](=O)[O-])c1 | 28.4 | i | i | i | i | i | i
CC(O)c1ccc(-n2cnnn2)cc1 (stereo not given) | i | i | i | i | i | nt | nt
COc1cc(CC(=O)Nc2sc3c(c2C(N)=O)CCCC3)cc(OC)c1OC | 49 | i | i | i | i | i | i
COc1ccc(S(=O)(=O)N2CCOCC2)cc1NC(=O)c1cccc(Cl)c1 | 40.5 | i | i | i | i | i | i
CN(C(=O)COC(=O)c1cc2c(s1)CCCCC2)c1ccccc1 | 82 | i | i | i | nt | i | i
COc1ccc(-c2nc3ccccn3c2/N=C/c2ccc(OC)c(OC)c2)cc1O | i | i | i | i | i | nt | nt
Nc1nnnn1/N=C/c1ccccc1OCc1ccccc1 | 28.8 | i | i | i | i | i | i
O=C(Cn1nnc(-c2ccc(CN3CCOCC3)cc2)n1)Nc1nc(-c2ccccc2)cs1 | 48 | i | i | i | i | i | i
CCCC[n+]1ccn(-c2nc3c([N+](=O)[O-])cccc3n2C)c1 | nt | nt | nt | nt | i | nt | nt
COc1cc(NC(=S)NC(=O)c2cc(C)cc(C)c2)ccc1NC(=O)c1cccs1 | 70 | i | i | i | i | i | i
CNC(=S)NNC(=O)c1sccc1OCc1cccc(C(F)(F)F)c1 | 35 | i | i | i | i | 65 | i
CCc1noc(C)c1C(=O)Nc1cc(S(=O)(=O)N2CCOCC2)ccc1N1CCN(CC)CC1 | i | i | i | i | nt | nt | nt
